Laboratory results taken from ChEMBL document CHEMBL1165856, “Naftifine-analogues as anti-Trypanosoma cruzi agents” (Eur J Med Chem, 2010).
≈ marks a conversion by molar mass, not a printed value. Where “and” joins values, the source holds several entries; their conditions need not be identical. Equal values may be shown once.

Key:
Trypanosoma cruzi [1] = assay: Antitrypanosomal activity against Trypanosoma cruzi Tulahuen 2; assay type: functional; details: read-out: ID50 (the source's name)
Outline: (§1)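 Epimastigotes were grown at 28 °C in BHI-tryptose with 5% FBS. Stationary-phase parasites are inoculated at 8 × 10⁶ cells/mL into medium containing increasing drug concentrations from DMSO stock (final DMSO ≤0.4%; vehicle control). Growth is followed by A600. ID50 is the concentration that halves the day-5 absorbance ratio relative to control.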

Trypanosoma cruzi [2] = assay: Antitrypanosomal activity against Trypanosoma cruzi CL Brener; assay type: functional; details: read-out: ID50 (the source's name); outline: as §1
[3] = Cytotoxicity against mouse J774 cells after 48 hrs by MTT assay; assay type: cell-based; details: read-out: ID50
Outline: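 J-774 macrophages were seeded at 1 × 10⁵ cells/well in RPMI 1640 with 20% heat-inactivated FCS and left to attach for 48 h at 37 °C in 5% CO₂. Cells were then exposed to compounds for 48 h. MTT was added at 0.4 mg/mL final, formazan was dissolved in DMSO, and A595 was read. ID50 is the concentration cutting control absorbance by 50%, averaged over three experiments.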

[4] = Selectivity index, ratio of ID50 for mouse J774 cells to ID50 for Trypanosoma cruzi Tulahuen 2; assay type: toxicity, cell-based; details: J774 cells versus Trypanosoma cruzi Tulahuen 2
Outline: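 Selectivity index is the ID50 in J-774 macrophages (48 h MTT) divided by the ID50 against Tulahuen 2 epimastigotes (day-5 A600 growth).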

Candida albicans = assay: Antifungal activity against Candida albicans ATCC 10231 after 48 hrs; assay type: functional; details: ATCC 10231, 48 h
Outline: (§2)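 CLSI M27-A2 broth microdilution in RPMI 1640 buffered to pH 7.0 with MOPS. Inoculum is 10³ CFU/mL from Sabouraud-grown yeasts. Compound is two-fold serially diluted, final DMSO ≤1%. Incubated at 35 °C in a moist, dark chamber and read visually at 48 h. MIC is the lowest concentration giving total growth inhibition.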

Candida tropicalis = assay: Antifungal activity against Candida tropicalis C 131 2000 after 48 hrs; assay type: functional; outline: as §2
Saccharomyces cerevisiae = assay: Antifungal activity against Saccharomyces cerevisiae ATCC 9763 after 48 hrs; assay type: functional; details: ATCC 9763, 48 h; outline: as §2
Cryptococcus neoformans = assay: Antifungal activity against Cryptococcus neoformans ATCC 32264 after 48 hrs; assay type: functional; outline: as §2
Aspergillus fumigatus = assay: Antifungal activity against Aspergillus fumigatus ATCC 26934 after 48 hrs; assay type: functional; details: ATCC 26934, 48 h
Outline: (§3)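 Aspergillus spp. were tested by CLSI M38-A broth microdilution in RPMI 1640 with MOPS at pH 7.0. Spore inoculum is 10³ CFU/mL, with two-fold compound dilutions and final DMSO ≤1%. Incubated at 35 °C in a moist, dark chamber. MIC is read visually as total growth inhibition, at a time set by growth of the control fungus.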

Aspergillus flavus = assay: Antifungal activity against Aspergillus flavus ATCC 9170 after 48 hrs; assay type: functional; details: ATCC 9170, 48 h; outline: as §3
Aspergillus niger = assay: Antifungal activity against Aspergillus niger ATCC 9029 after 48 hrs; assay type: functional; details: ATCC 9029, 48 h; outline: as §3
Nannizzia gypsea = assay: Antifungal activity against Microsporum gypseum C 115 after 48 hrs; assay type: functional; details: C 115, 48 h
Outline: (§4)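 Dermatophytes were tested by CLSI M38-A microdilution in MOPS-buffered RPMI 1640 at pH 7.0. Inoculum is 10³ CFU/mL, with two-fold serial compound dilutions and final DMSO ≤1%. Trays are kept at 28–30 °C in a moist, dark chamber. MIC is the lowest concentration with total growth inhibition, read visually when control growth allows.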

Trichophyton rubrum = assay: Antifungal activity against Trichophyton rubrum C 113 after 48 hrs; assay type: functional; details: C 113, 48 h; outline: as §4
[5] = test system: Trichophyton mentagrophytes; assay: Antifungal activity against Trichophyton mentagrophytes ATCC 9972 after 48 hrs; assay type: functional; details: ATCC 9972, 48 h; outline: as §4
Trypanosoma cruzi [6] = assay: Antitrypanosomal activity against Trypanosoma cruzi Tulahuen 2 at 25 uM; assay type: functional
Outline: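 Tulahuen 2 epimastigotes (8 × 10⁶ cells/mL, 28 °C, BHI-tryptose with 5% FBS) were exposed to a single drug concentration, with final DMSO ≤0.4% and a vehicle control. Percent growth inhibition = {1 − [(Ap − A0p)/(Ac − A0c)]} × 100, using A600 of drug and control cultures at day 0 and day 5.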

[7] = Candida tropicalis, C 131 2000, 48 h, read-out: MIC
[8] = Cryptococcus neoformans, ATCC 32264, 48 h, read-out: MIC

IC50 (Trypanosoma cruzi [1]) [µM]	IC50 (Trypanosoma cruzi [2]) [µM]	MIC (Candida albicans) [µg/mL]	MIC (Candida tropicalis; [7]) [µg/mL]	MIC (Saccharomyces cerevisiae) [µg/mL]	MIC (Cryptococcus neoformans; [8]) [µg/mL]	MIC (Aspergillus fumigatus) [µg/mL]	MIC (Aspergillus flavus) [µg/mL]	MIC (Aspergillus niger) [µg/mL]	MIC (Nannizzia gypsea) [µg/mL]	MIC (Trichophyton rubrum) [µg/mL]	MIC [5] [µg/mL]	SMILES	CC50 at 48 h [3] [µM]	selectivity ratio [4]	MFC (Nannizzia gypsea) [µg/mL]	MFC (Trichophyton rubrum) [µg/mL]	MFC [5] [µg/mL]	further results
3.8	7.9	125 (≈ 268 µM)	125 (≈ 268 µM)	62.5 (≈ 134 µM)	62.5 (≈ 134 µM)	> 250	> 250	> 250	62.5 (≈ 134 µM)	62.5 (≈ 134 µM)	62.5 (≈ 134 µM)	COc1nn(CCOCCN2CCN(C/C=C/c3ccccc3)CC2)c2ccc([N+](=O)[O-])cc12	< 100	< 26.3	125 (≈ 268 µM)	125 (≈ 268 µM)	125 (≈ 268 µM)	MFC (Candida albicans): 125 µg/mL (≈ 268 µM); MIC (Candida tropicalis): 125 µg/mL (≈ 268 µM); MFC (Saccharomyces cerevisiae): 62.5 µg/mL (≈ 134 µM); MFC (Cryptococcus neoformans; Cryptococcus neoformans, ATCC 32264, 48 h): 62.5 µg/mL (≈ 134 µM)
–	–	> 250	> 250	> 250	> 250	> 250	> 250	> 250	62.5 (≈ 227 µM)	62.5 (≈ 227 µM)	62.5 (≈ 227 µM)	N#Cc1c2ccccc2[n+]([O-])n1C/C=C/c1ccccc1	–	–	125 (≈ 454 µM)	125 (≈ 454 µM)	125 (≈ 454 µM)	inhibition at 25 µM (Trypanosoma cruzi [6]): 28%
10.6	4.5	> 250	> 250	> 250	–	> 250	> 250	> 250	62.5 (≈ 116 µM)	62.5 (≈ 116 µM)	62.5 (≈ 116 µM)	O=[N+]([O-])c1ccc2c(c1)c(OCc1ccccc1)nn2CCCCCN1CCN(C/C=C/c2ccccc2)CC1	< 100	< 9.4	125 (≈ 232 µM)	125 (≈ 232 µM)	125 (≈ 232 µM)	MIC (Cryptococcus neoformans): 62.5 µg/mL and 31.2 µg/mL
22.6	16.9	–	–	–	–	–	–	–	–	–	–	CN(C/C=C/c1ccccc1)Cc1ccc2no[n+]([O-])c2c1	< 100	< 4.4	–	–	–	–
